The values that follow come from ChEMBL document CHEMBL1641401, “Synthesis of antimitotic polyalkoxyphenyl derivatives of combretastatin using plant allylpolyalkoxybenzenes” (2010).

Molecules are shown by their SMILES. Active and inactive are the calls of the source. A value given as a limit tells only on which side of the number the result lay.

Test [1] concerns Paracentrotus lividus. As to the kind of experiment: Antimitotic activity against Paracentrotus lividus embryo assessed as cleavage alteration after 2.5 to 6 hrs post fertilization by sea urchin embryo assay. The test is classed as functional. The method in brief: (§1)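 Fertilized sea urchin eggs, cultured at room temperature in filtered seawater with paddle agitation (60 rpm), exposed 10-25 min post-fertilization (45-60 min before first cleavage) to 2-fold decreasing concentrations as a monolayer, up to 2000 embryos/mL. Stocks: 5 mM in 95% EtOH, or 5-20 mM in DMSO then 10-fold diluted in 95% EtOH. Cleavage scored microscopically 2.5-6 h post-fertilization. EC = threshold concentration causing cleavage alteration with death before hatching or full arrest.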

The test system of test [2] is Paracentrotus lividus. As to the kind of experiment: Antimitotic activity against Paracentrotus lividus embryo assessed as cleavage arrest after 2.5 to 6 hrs post fertilization by sea urchin embryo assay. The test is classed as functional. The method in brief: as §1
For test [3], the system named is Paracentrotus lividus. As to the kind of experiment: Antimitotic activity against Paracentrotus lividus embryo assessed as embryo spinning after 0.5 to 20 hrs post dose by sea urchin embryo assay. The test is classed as functional. Summed up: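 Free-swimming blastulae from the same culture treated just after hatching (9-12 h post-fertilization) in filtered seawater at room temperature. Final DMSO at most 0.05%, EtOH at most 1%. Tubulin destabilization scored microscopically as loss of forward movement, settling to the vessel bottom and rapid spinning about the animal-vegetal axis.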

Test [4] has as its system Paracentrotus lividus. The test can be described thus: Antimitotic activity against Paracentrotus lividus embryo assessed as cleavage alteration up to 5 uM after 2.5 to 6 hrs post fertilization by sea urchin embryo assay. The class given is functional, organism-based. The method in brief:
(§2)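 Fertilized sea urchin eggs, treated 10-25 min after fertilization (45-60 min before first cleavage), exposed to 2-fold decreasing concentrations; monolayer in filtered seawater at room temperature, up to 2000 embryos/mL. Compounds from EtOH or DMSO stocks diluted in 95% EtOH; final DMSO ≤0.05%, EtOH ≤1%. Cleavage scored microscopically 2.5-6 h post-fertilization; EC = threshold concentration causing cleavage alteration with death before hatching or full mitotic arrest.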

Test [5] has as its system Paracentrotus lividus. The test can be described thus: Antimitotic activity against Paracentrotus lividus embryo assessed as cleavage alteration up to 80 to 100 uM after 2.5 to 6 hrs post fertilization by sea urchin embryo assay. The test is classed as functional, organism-based. Summed up: as §2

Take `COc1ccc(/C=C\c2cc(OC)c(OC)c(OC)c2OC)cc1O`: the figures for the EC in the test with Paracentrotus lividus [1], in the test with Paracentrotus lividus [2] and in the test with Paracentrotus lividus [3] were 0.02 µM, 0.1 µM and 1 µM, respectively.
As to `COc1ccc(/C=C\c2ccc3c(c2)OCCO3)cc1O`, the EC in the test with Paracentrotus lividus [1] amounted to 0.02 µM; with Paracentrotus lividus [2], 0.5 µM; in the test with Paracentrotus lividus [3], 1 µM.
The like results for `COc1ccc(/C=C\c2cc(OC)c3c(c2)OCCO3)cc1O` were, in that order, 0.002 µM, 0.01 µM and 0.05 µM.
Consider `COc1ccc(-c2nc(-c3c(Cl)c(OC)c4c(c3OC)OCO4)no2)cc1O`, for which the EC in the test with Paracentrotus lividus [1] and in the test on Paracentrotus lividus [2] was over 4 µM throughout.
`COc1ccc(-c2nnc(-c3cc(OC)c4c(c3OC)OCO4)[nH]2)cc1O`: the EC in the test on Paracentrotus lividus [1], with Paracentrotus lividus [2] and in the test with Paracentrotus lividus [3] was over 4 µM in each case.
For the compound `COc1ccc(/C=C\c2cc(OC)c3c(c2)OCO3)cc1O` [Combretastatin A-2], the EC was determined as 0.002 µM in the test on Paracentrotus lividus [1], 0.01 µM in the test with Paracentrotus lividus [2] and 0.05 µM with Paracentrotus lividus [3].
Turning to `C/C=C/c1cc(OC)c(OC)c(OC)c1OC`, the outcome in the test with Paracentrotus lividus [4] was inactive.
Turning to `COc1ccc(-c2nnc(-c3ccc(OC)c(OC)c3)o2)cc1OC`, the EC in the test on Paracentrotus lividus [1] was 0.5 µM; in the test on Paracentrotus lividus [2] it was 10 µM; with Paracentrotus lividus [3] it was 5 µM.
Regarding `COc1cc(/C=C/c2cc(OC)c3c(c2OC)OCO3)ccc1O`, the EC in the test on Paracentrotus lividus [1] is over 4 µM; with Paracentrotus lividus [2], over 4 µM; in the test on Paracentrotus lividus [3], over 5 µM.
With `COc1ccc(-c2nc(-c3cc4c(c(OC)c3OC)OCO4)no2)cc1O`, the EC with Paracentrotus lividus [1], in the test with Paracentrotus lividus [2] and in the test on Paracentrotus lividus [3] was over 4 µM in each case.
Regarding `COc1ccc(/C=C\c2cc3c(cc2OC)OCCO3)cc1O`, the values for the EC in the test on Paracentrotus lividus [1], in the test on Paracentrotus lividus [2] and with Paracentrotus lividus [3] were 0.02 µM, 0.2 µM and 1 µM, respectively.
For `COc1ccc(/C=C\c2cc3c(c(OC)c2OC)OCO3)cc1O`, the values for the EC in the test on Paracentrotus lividus [1], with Paracentrotus lividus [2] and in the test with Paracentrotus lividus [3] were 0.01 µM, 0.2 µM and 0.5 µM, respectively.
`COc1ccc(/C=C/c2cc(OC)c3c(c2)OCCO3)cc1O`: the EC with Paracentrotus lividus [1] amounted to 0.02 µM; in the test with Paracentrotus lividus [2] it was 0.1 µM; in the test with Paracentrotus lividus [3], 2 µM.
As to `COc1ccc(-c2nc(-c3cc(OC)c4c(c3OC)OCO4)no2)cc1O`, the EC in the test with Paracentrotus lividus [1], in the test with Paracentrotus lividus [2] and with Paracentrotus lividus [3] was over 4 µM throughout.
Regarding `COc1cc(-c2nnc(-c3cc(OC)c4c(c3)OCO4)o2)cc(OC)c1OC`, the EC in the test with Paracentrotus lividus [1] is 0.5 µM; in the test on Paracentrotus lividus [2], 2 µM; with Paracentrotus lividus [3], over 5 µM.
As for `COc1ccc(-c2nnc(-c3cccc(F)c3)o2)cc1OC`, the EC with Paracentrotus lividus [1] was 1 µM; in the test on Paracentrotus lividus [2] it was over 4 µM; with Paracentrotus lividus [3], over 5 µM.
The like results for `COc1ccc(-c2nc(Cc3cc(OC)c4c(c3OC)OCO4)no2)cc1O` were, in that order, 4 µM, over 4 µM and over 5 µM.
Consider `C=CCc1cc2c(c(OC)c1OC)OCO2`, for which the outcome in the test on Paracentrotus lividus [5] was inactive.
With `COc1ccc(-c2nnc(-c3cc4c(c(OC)c3OC)OCO4)[nH]2)cc1O`, the EC is 4 µM in the test on Paracentrotus lividus [1], over 4 µM in the test with Paracentrotus lividus [2] and over 4 µM in the test with Paracentrotus lividus [3].
For the compound `COc1ccc(/C=C\c2cc(OC)c3c(c2OC)OCO3)cc1O`, the EC in the test on Paracentrotus lividus [1] was found to be 0.02 µM; in the test on Paracentrotus lividus [2], 0.1 µM; with Paracentrotus lividus [3], 1 µM.
In the case of `COc1ccc(/C=C(/C(=O)O)c2cc(OC)c(OC)c(OC)c2)cc1O`, the EC with Paracentrotus lividus [1], in the test with Paracentrotus lividus [2] and in the test with Paracentrotus lividus [3] was over 11.2 µM in each case.
For `COc1ccc(/C=C/c2cc(OC)c3c(c2)OCO3)cc1O`, the EC with Paracentrotus lividus [1] is 0.02 µM; with Paracentrotus lividus [2], 0.1 µM; in the test with Paracentrotus lividus [3], 1 µM.
Consider `COc1ccc(-c2nc(-c3cc(OC)c4c(c3)OCO4)no2)cc1O`, for which the EC in the test with Paracentrotus lividus [1] was 4 µM; in the test with Paracentrotus lividus [2], over 4 µM; with Paracentrotus lividus [3], over 4 µM.
In the case of `COc1ccc(/C=C\c2cc(OC)c(OC)c(OC)c2)cc1O` [COMBRETASTATIN A4], the values for the EC in the test on Paracentrotus lividus [1], in the test with Paracentrotus lividus [2] and in the test with Paracentrotus lividus [3] were 0.002 µM, 0.01 µM and 0.05 µM, respectively.
`COc1ccc(/C=C/c2cc3c(cc2OC)OCCO3)cc1O`: the EC with Paracentrotus lividus [1] is 0.1 µM; in the test on Paracentrotus lividus [2], 2 µM; in the test with Paracentrotus lividus [3] it was over 5 µM.
The like results for `C/C=C/c1cc(OC)c2c(c1OC)OCO2` [ISOAPIOL] were, in that order, 2 µM, 8 µM and over 10 µM.
In the case of `COc1ccc(/C=C/c2cc(OC)c3c(c2OC)OCO3)cc1O`, the EC in the test with Paracentrotus lividus [1] is 0.5 µM; in the test with Paracentrotus lividus [2], 4 µM; with Paracentrotus lividus [3], 5 µM.
In the case of `C=CCc1cc(OC)c2c(c1)OCO2`, the result with Paracentrotus lividus [5] was inactive.
Take `COc1ccc(/C=C/c2cc3c(c(OC)c2OC)OCO3)cc1O`: the EC in the test with Paracentrotus lividus [1] amounted to 0.1 µM; in the test with Paracentrotus lividus [2] it was 4 µM; with Paracentrotus lividus [3], 5 µM.
Consider `COc1ccc(/C=C\c2cc(OC)c(OC)c(OC)c2)cc1OP(=O)([O-])[O-].[Na+].[Na+]` [FOSBRETABULIN DISODIUM], for which the EC with Paracentrotus lividus [1] was determined as 0.005 µM; with Paracentrotus lividus [2], 0.01 µM; in the test on Paracentrotus lividus [3], 1 µM.
`C/C=C/c1cc(OC)c2c(c1)OCO2` [ISOMYRISTICIN]: the EC with Paracentrotus lividus [1], in the test on Paracentrotus lividus [2] and in the test on Paracentrotus lividus [3] was over 5 µM throughout.
As for `COc1ccc(-c2nnc(-c3cc(OC)c4c(c3)OCO4)[nH]2)cc1O`, the results for the EC with Paracentrotus lividus [1], in the test with Paracentrotus lividus [2] and with Paracentrotus lividus [3] were 2 µM, over 4 µM and over 5 µM, respectively.
The like results for `C/C=C/c1cc2c(c(OC)c1OC)OCO2` [ISODILLAPIOL] were, in that order, 20 µM, 80 µM and over 100 µM.
Turning to `COc1ccc(/C=C/c2cc(OC)c(OC)c(OC)c2OC)cc1O`, the EC with Paracentrotus lividus [1] came to 0.1 µM; with Paracentrotus lividus [2], 1 µM; with Paracentrotus lividus [3], 5 µM.
As for `COc1ccc(-c2nnc(-c3cc(OC)c4c(c3)OCO4)o2)cc1O`, the EC in the test with Paracentrotus lividus [1] was 0.5 µM; in the test with Paracentrotus lividus [2] it was 2 µM; in the test on Paracentrotus lividus [3], over 5 µM.
Take `COc1cccc(-c2nnc(-c3ccc(OC)c(OC)c3)o2)c1`: the figures for the EC with Paracentrotus lividus [1], in the test on Paracentrotus lividus [2] and in the test with Paracentrotus lividus [3] were 0.05 µM, 4 µM and 2 µM, respectively.
`COc1ccc(-c2nnc(-c3cc(OC)c(OC)c(OC)c3)[nH]2)cc1O`: the EC with Paracentrotus lividus [1] was 4 µM; in the test on Paracentrotus lividus [2], over 4 µM; in the test with Paracentrotus lividus [3] it was over 4 µM.
`COc1ccc(/C=C/c2ccc3c(c2)OCCO3)cc1O`: the EC in the test on Paracentrotus lividus [1] turned out to be 0.1 µM; in the test on Paracentrotus lividus [2], 1 µM; in the test with Paracentrotus lividus [3] it was 2 µM.
In the case of `C=CCc1cc(OC)c2c(c1OC)OCO2`, in the test on Paracentrotus lividus [5], the result was inactive.
Consider `COc1cc(-c2noc(-c3ccc4c(c3)OCO4)n2)cc(OC)c1OC`, for which the EC in the test with Paracentrotus lividus [1], with Paracentrotus lividus [2] and with Paracentrotus lividus [3] was over 4 µM in each case.
On to `COc1ccc(-c2nnc(-c3cc(OC)c(OC)c(OC)c3)o2)cc1O`, for which the EC with Paracentrotus lividus [1], with Paracentrotus lividus [2] and in the test with Paracentrotus lividus [3] was over 4 µM each time.
